The text below walks through data of ChEMBL document CHEMBL2401654, “Synthesis, characterization, and biological assessment of the four stereoisomers of the H(3) receptor antagonist 5-fluoro-2-methyl-N-[2-methyl-4-(2-methyl[1,3']bipyrrolidinyl-1'-yl)phenyl]benzamide” (Bioorg Med Chem Lett, 2013).

Data set [1] deals with Mus musculus. Briefly: Toxicity in mouse assessed as effect on body weight at 3 to 30 mg/kg, po. Type of data set: organism-based. Also on record: dose 3-30 mg/kg, route oral. The following applies: in vivo. In a few lines: (§1)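 Behavioral safety study in mice given single oral doses of 3, 10 and 30 mg/kg. Tremors, tail pinch response, body temperature, pupil size and body weight were scored at 2 and 6 h post dose. Clinical signs were observed over one week after dosing.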

Data set [2] relates to Mus musculus. Briefly: Toxicity in mouse assessed as effect on pupil size at 3 to 30 mg/kg, po. Type of data set: organism-based. Also on record: dose 3-30 mg/kg, route oral. The note with it: in vivo. In a few lines:
as §1

Data set [3] deals with Mus musculus. Description: Toxicity in mouse assessed as increase in tail pinch at 30 mg/kg, po measured at 6 hrs. Type of data set: organism-based. Also on record: dose 30 mg/kg, route oral. The note with it: in vivo. In a few lines:
as §1

In data set [4] the test system is Mus musculus. Description: Toxicity in mouse assessed as appearance of tremor at 30 mg/kg, po measured at 2 hrs. Type of data set: organism-based. Also on record: dose 30 mg/kg, route oral. The note with it: in vivo. In a few lines:
as §1

For data set [5], the system named is Mus musculus. Briefly: Toxicity in mouse assessed as increase in body temperature at 30 mg/kg, po measured at 6 hrs. Type of data set: organism-based. Also on record: dose 30 mg/kg, route oral. The note with it: in vivo. In a few lines:
as §1

The subject of data set [6] is Mus musculus. Briefly: Toxicity in mouse assessed as increase in tail pinch at => 10 mg/kg, po. Type of data set: organism-based. Also on record: dose 10 mg/kg, route oral. The note with it: in vivo. In a few lines:
as §1

Data set [7] can be described thus: Genotoxicity in micronucleus (unknown origin).
Another data set deals with Salmonella typhimurium. Description: Mutagenic activity in Salmonella typhimurium by Ames test. The following applies: salmonella enterica subsp. enterica serovar typhimurium. Type of data set: toxicity, organism-based.
In data set [8] the target is Voltage-gated inwardly rectifying potassium channel KCNH2 (Homo sapiens, UniProt Q12809). Description: Inhibition of human ERG transfected in CHO cells by patch clamp assay. Format: cell-based. In a few lines: (§2)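 Whole-cell patch clamp on CHO cells stably transfected with the human ERG gene.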
(The patch-clamp technique gives a direct electrical read-out from membranes.)

Data set [9] has as its target T1, hERG (KCNH2) (Homo sapiens, UniProt Q12809). Briefly: Inhibition of human ERG transfected in CHO cells at 10 uM by patch clamp assay relative to control. Type of data set: cell-based. The note with it: CHO cells transfected with human ERG. In a few lines: as §2
Data set [10] has as its target T1, hERG (KCNH2). Description: Inhibition of human ERG transfected in CHO cells at 1 uM by patch clamp assay relative to control. Format: cell-based. The note with it: CHO cells transfected with human ERG. In a few lines: as §2
Another data set addresses Cytochrome P450 3A4 (Homo sapiens, UniProt P08684). Description: Inhibition of CYP3A4 (unknown origin). Format: ADME.
Another data set concerns the target Cytochrome P450 2C19 (Homo sapiens, UniProt P33261). Briefly: Inhibition of CYP2C19 (unknown origin). Format: ADME.
The next data set has as its target Cytochrome P450 2D6 (Homo sapiens, UniProt P10635). Description: Inhibition of CYP2D6 (unknown origin). Type of data set: ADME.
A further data set has as its target Cytochrome P450 2C9 (Homo sapiens, UniProt P11712). Briefly: Inhibition of CYP2C9 (unknown origin). Type of data set: ADME.
Another data set concerns the target T2, Cytochrome P450 2B6 (Homo sapiens, UniProt P20813).
T2 sequence (P20813 whole entry): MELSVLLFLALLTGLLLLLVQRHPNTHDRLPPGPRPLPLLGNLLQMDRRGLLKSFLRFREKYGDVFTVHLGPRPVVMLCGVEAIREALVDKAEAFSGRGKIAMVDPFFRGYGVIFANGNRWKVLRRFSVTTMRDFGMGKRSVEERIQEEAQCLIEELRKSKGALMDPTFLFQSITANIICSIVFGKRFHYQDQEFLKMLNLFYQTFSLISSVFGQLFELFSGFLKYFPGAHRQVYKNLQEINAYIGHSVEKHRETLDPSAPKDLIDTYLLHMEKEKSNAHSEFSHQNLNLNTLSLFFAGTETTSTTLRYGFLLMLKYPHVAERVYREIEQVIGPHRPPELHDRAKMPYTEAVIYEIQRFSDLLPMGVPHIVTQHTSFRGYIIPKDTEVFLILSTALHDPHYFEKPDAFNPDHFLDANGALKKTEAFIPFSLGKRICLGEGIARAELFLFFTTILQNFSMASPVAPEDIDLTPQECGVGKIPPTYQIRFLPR
Briefly: Inhibition of CYP2B6 (unknown origin). Format: ADME.

The target of the next data set is T3, Cytochrome P450 1A2 (Homo sapiens, UniProt P05177).
T3 sequence (P05177 whole entry): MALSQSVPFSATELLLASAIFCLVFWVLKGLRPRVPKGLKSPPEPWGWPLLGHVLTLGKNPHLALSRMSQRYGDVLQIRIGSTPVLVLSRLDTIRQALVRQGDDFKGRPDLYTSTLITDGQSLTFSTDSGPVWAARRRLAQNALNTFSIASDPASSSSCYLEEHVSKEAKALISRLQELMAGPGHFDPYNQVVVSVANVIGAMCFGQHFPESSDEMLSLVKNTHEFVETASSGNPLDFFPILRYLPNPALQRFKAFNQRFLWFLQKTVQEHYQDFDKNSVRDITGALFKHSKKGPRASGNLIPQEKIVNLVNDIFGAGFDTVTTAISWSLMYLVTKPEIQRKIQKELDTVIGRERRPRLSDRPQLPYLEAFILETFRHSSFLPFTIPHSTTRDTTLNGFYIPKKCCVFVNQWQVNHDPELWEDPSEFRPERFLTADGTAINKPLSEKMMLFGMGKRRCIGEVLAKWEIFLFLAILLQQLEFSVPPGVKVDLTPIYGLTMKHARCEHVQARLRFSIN
Briefly: Inhibition of CYP1A2 (unknown origin). Format: ADME.

The nature of data set [11]: Ratio of AUC (0 to 24 hrs) in C57BL/6 mouse brain to AUC (0 to 24 hrs) in C57BL/6 mouse plasma at 10 mg/kg, po. Also on record: dose 10 mg/kg, route oral. The following applies: read-out: Ratio AUC. Format: ADME, organism-based. In a few lines: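 Male C57BL/6 mice were given a single oral dose of 10 mg/kg, formulated at 1 mg/mL in 5% DMSO/0.5% MC/0.2% tween 80. Compound levels were measured in plasma and brain over time. The brain-to-plasma ratio was calculated from AUC0-24 values.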

Data set [12] in a line: Ratio of AUC (0 to 24 hrs) in C57BL/6 mouse brain to AUC (0 to 24 hrs) in C57BL/6 mouse plasma at 2 mg/kg, iv. Type of data set: ADME, organism-based. Also on record: dose 2 mg/kg, route intravenous. The following applies: read-out: Ratio AUC. In a few lines:
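Male C57BL/6 mice were given a single intravenous dose of 2 mg/kg, formulated at 1 mg/mL in 50% 1-methyl-2-pyrrolidinone in saline. Plasma and brain exposure profiles were collected, and the brain-to-plasma ratio was derived from the AUC values of the two tissues.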

Data set [13] in a line: Volume of distribution at steady state in C57BL/6 mouse at 2 mg/kg, iv. Format: ADME, organism-based. Also on record: dose 2 mg/kg, route intravenous. The note with it: in vivo, read-out: Vdss. In a few lines:
(§3)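 Male C57BL/6 mice received a single intravenous dose of 2 mg/kg, formulated at 1 mg/mL in 50% 1-methyl-2-pyrrolidinone in saline. Plasma and brain concentrations were followed to derive PK parameters. Brain to plasma ratio was calculated from AUC.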

Data set [14] in a line: Clearance in C57BL/6 mouse at 2 mg/kg, iv. Type of data set: ADME, organism-based. Also on record: dose 2 mg/kg, route intravenous. The note with it: in vivo. In a few lines: as §3
Data set [15] can be described thus: Half life in C57BL/6 mouse brain at 10 mg/kg, po. Format: ADME, organism-based. Also on record: dose 10 mg/kg, route oral. In a few lines:
(§4)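 Male C57BL/6 mice were dosed orally at 10 mg/kg, formulated at 1 mg/mL in 5% DMSO/0.5% MC/0.2% tween 80. Plasma and brain were sampled for PK parameters. Brain to plasma ratio was based on AUC0-24.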

The nature of data set [16]: Half life in C57BL/6 mouse plasma at 10 mg/kg, po. Type of data set: ADME, organism-based. Also on record: dose 10 mg/kg, route oral. In a few lines: as §4

T1 sequence (Q12809 whole entry): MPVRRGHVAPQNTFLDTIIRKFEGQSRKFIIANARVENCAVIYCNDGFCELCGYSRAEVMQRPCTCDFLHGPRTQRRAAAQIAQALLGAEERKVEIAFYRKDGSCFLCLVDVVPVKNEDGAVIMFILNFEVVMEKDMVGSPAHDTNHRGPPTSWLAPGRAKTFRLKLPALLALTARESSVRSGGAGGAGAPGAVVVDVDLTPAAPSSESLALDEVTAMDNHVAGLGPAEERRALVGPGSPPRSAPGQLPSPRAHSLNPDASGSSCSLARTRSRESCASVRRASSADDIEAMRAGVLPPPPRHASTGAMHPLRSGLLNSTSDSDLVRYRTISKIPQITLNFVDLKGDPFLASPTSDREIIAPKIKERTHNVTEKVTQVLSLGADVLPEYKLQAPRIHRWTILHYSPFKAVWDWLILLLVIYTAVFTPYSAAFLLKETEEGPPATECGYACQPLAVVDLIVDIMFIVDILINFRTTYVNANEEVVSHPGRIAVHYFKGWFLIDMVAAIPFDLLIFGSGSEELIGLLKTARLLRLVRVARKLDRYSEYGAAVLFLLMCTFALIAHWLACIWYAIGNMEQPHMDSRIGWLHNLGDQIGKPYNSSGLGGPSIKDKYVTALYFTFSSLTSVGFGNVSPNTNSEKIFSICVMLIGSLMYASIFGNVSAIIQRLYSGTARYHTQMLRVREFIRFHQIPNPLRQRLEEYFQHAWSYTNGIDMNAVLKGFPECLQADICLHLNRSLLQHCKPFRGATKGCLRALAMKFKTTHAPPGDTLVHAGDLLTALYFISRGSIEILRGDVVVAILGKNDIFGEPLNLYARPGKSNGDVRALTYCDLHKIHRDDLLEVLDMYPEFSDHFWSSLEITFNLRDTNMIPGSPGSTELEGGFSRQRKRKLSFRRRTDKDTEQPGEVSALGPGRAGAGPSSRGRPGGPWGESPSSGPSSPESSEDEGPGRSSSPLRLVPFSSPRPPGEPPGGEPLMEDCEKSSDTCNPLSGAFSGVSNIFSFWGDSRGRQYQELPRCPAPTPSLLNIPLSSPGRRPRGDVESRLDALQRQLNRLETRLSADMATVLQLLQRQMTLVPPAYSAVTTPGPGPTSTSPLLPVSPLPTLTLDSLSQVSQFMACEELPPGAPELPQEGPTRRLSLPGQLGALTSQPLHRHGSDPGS
Sequence of Cytochrome P450 2C9 (P11712 whole entry): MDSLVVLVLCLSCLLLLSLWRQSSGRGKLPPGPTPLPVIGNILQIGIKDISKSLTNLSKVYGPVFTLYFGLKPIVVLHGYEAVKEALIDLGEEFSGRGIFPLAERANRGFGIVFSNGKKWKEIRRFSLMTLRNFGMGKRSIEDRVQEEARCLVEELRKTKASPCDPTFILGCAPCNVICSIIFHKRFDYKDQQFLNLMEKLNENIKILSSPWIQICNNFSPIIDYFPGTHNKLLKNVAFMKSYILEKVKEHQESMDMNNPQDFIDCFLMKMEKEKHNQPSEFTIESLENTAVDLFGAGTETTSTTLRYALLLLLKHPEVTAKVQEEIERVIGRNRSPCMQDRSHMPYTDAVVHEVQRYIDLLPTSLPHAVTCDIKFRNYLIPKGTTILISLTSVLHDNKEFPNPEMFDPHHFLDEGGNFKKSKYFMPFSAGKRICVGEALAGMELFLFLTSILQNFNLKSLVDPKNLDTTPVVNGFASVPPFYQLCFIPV
Sequence of Cytochrome P450 3A4 (P08684 whole entry): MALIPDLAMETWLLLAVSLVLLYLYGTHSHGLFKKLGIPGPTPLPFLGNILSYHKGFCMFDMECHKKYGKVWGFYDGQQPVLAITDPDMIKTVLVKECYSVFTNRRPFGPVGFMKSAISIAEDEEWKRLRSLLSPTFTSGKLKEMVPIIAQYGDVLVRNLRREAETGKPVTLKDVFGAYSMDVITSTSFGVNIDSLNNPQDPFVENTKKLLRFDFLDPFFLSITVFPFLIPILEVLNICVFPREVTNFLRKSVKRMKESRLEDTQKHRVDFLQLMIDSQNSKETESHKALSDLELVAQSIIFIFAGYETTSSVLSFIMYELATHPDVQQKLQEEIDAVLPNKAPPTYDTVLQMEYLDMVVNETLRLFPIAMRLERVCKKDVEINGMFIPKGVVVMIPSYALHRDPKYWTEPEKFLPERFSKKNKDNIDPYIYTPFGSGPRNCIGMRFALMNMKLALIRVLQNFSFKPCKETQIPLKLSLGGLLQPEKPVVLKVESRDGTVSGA
Sequence of Cytochrome P450 2D6 (P10635 whole entry): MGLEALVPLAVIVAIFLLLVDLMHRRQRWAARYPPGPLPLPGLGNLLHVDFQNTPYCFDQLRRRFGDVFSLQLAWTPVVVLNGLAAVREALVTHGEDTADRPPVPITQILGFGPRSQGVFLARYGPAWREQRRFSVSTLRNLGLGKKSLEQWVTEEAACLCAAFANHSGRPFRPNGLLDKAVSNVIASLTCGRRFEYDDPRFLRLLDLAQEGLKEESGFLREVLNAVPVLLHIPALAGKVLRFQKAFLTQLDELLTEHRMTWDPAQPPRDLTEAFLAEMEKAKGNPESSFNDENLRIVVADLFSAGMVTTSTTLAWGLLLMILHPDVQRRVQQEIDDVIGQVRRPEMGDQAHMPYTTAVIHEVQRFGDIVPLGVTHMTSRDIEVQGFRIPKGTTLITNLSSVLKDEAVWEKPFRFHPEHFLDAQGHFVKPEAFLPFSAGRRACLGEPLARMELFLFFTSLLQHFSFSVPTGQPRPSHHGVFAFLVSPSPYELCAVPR
Sequence of Voltage-gated inwardly rectifying potassium channel KCNH2 (Q12809 whole entry): as the sequence (Q12809 whole entry) above
Sequence of Cytochrome P450 2C19 (P33261 whole entry): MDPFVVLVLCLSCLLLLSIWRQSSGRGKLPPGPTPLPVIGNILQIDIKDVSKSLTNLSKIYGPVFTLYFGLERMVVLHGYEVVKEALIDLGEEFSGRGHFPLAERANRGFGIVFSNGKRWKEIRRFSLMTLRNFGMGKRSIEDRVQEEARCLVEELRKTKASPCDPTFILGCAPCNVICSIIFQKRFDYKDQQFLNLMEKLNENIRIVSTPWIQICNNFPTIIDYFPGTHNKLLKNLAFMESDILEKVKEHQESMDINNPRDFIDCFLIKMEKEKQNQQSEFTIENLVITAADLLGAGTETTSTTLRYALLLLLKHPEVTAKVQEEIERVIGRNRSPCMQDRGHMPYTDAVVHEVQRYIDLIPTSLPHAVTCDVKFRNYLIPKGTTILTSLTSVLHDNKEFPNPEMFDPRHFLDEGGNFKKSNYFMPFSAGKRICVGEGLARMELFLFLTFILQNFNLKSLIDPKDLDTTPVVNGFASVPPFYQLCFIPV

Usually IC50 stands for the concentration that gives 50% inhibition. A higher IC50 goes with a need for much substance. As a reminder, the inhibition is how much of the control response was suppressed. Low values mean a weak effect, high ones a strong effect. By clearance is commonly meant the rate of elimination divided by the concentration. Read a low clearance as a low capacity for elimination. Broadly, the half-life is how long it takes for the measured level to halve. For `Cc1cc(N2CC[C@H](N3CCC[C@@H]3C)C2)ccc1NC(=O)c1cc(F)ccc1C`, the Activity result in the data set with Mus musculus [1] is on record as “Non-toxic”; in the data set on Mus musculus [2], “Non-toxic”; with Mus musculus [3] it was “Toxic”; in the data set with Mus musculus [4], “Toxic”; in the data set on Mus musculus [5], “Toxic”; in the data set with Mus musculus [6], “Toxic”. Further, the Activity result (in [7]; in the data set with Salmonella typhimurium) was “Non-toxic” in each case. Moreover, the IC50 in [8] is 1.1 µM; against Cytochrome P450 3A4, greater than 30 µM; at Cytochrome P450 2C19, greater than 30 µM; on Cytochrome P450 2D6, greater than 30 µM; against Cytochrome P450 2C9, greater than 30 µM; at Cytochrome P450 2B6, greater than 30 µM. On Cytochrome P450 1A2, this compound registered an IC50 greater than 30 µM. The compound also gave an inhibition at 10 µM against hERG (KCNH2) [9] of 84.3%. On hERG (KCNH2) [10], this compound came in with an inhibition at 1 µM of 43.4%. The values for the Kp in data set [11] and in data set [12] were 4.6 and 4.7, respectively. Further, in [13], the Vd is 5.2 L/kg. For the same compound, the clearance in [14] is 60 mL/min/kg. Moreover, the results for the half-life in data set [15] and in data set [16] were 3.5 h and 3.6 h, respectively.
